Assay results reported in ChEMBL document CHEMBL5661979, “Pharmacological inhibition of BMK1 suppresses tumor growth through promyelocytic leukemia protein” (Cancer Cell, 2010).
The source made the active and inactive calls. The calls are words filed in the database; no cut-off is given here.

Assays:
[1] = Inhibition of MSK1/2 in human HeLa cells lysate pre incubated for 15 mins followed by ADP acyl phosphate probe addition and measured after 10 mins by LC-MS/MS analysis; format: subcellular
[2] = Inhibition of PCTAIRE2/ICK in human HeLa cells lysate pre incubated for 15 mins followed by ADP acyl phosphate probe addition and measured after 10 mins by LC-MS/MS analysis; format: subcellular
SRSF protein kinase 1 = SRSF protein kinase 1 (Homo sapiens, UniProt Q96SB4); assay: Inhibition of SRPK1 in human HeLa cells lysate at 2 uM pre incubated for 15 mins followed by ATP acyl phosphate probe addition and measured after 10 mins by LC-MS/MS analysis relative to control; format: subcellular; conditions: time 25.0 min
Chain of SRSF protein kinase 1 (Q96SB4 whole entry): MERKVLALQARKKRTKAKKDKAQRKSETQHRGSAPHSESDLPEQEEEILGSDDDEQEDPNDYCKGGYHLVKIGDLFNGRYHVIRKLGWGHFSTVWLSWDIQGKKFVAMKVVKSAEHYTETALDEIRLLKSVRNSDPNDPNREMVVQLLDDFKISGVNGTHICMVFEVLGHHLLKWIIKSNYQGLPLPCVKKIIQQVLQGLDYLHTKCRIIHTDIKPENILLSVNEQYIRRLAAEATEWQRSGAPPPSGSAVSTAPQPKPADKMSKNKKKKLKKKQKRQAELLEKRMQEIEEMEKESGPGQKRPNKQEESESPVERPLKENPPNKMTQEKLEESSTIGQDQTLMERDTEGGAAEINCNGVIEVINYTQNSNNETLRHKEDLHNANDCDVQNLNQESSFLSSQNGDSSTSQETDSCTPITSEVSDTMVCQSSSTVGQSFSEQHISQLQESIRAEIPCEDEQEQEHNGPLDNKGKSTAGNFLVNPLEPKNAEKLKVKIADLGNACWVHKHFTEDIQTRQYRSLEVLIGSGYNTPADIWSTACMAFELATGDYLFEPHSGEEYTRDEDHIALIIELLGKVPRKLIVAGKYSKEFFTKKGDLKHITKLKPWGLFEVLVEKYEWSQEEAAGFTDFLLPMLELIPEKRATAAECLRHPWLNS

Ephrin type-B receptor 4 = Ephrin type-B receptor 4 (Homo sapiens, UniProt P54760); assay: Inhibition of EphB4 in human HeLa cells lysate pre incubated for 15 mins followed by ATP acyl phosphate probe addition and measured after 10 mins by LC-MS/MS analysis; format: subcellular
Chain of Ephrin type-B receptor 4 (P54760 whole entry): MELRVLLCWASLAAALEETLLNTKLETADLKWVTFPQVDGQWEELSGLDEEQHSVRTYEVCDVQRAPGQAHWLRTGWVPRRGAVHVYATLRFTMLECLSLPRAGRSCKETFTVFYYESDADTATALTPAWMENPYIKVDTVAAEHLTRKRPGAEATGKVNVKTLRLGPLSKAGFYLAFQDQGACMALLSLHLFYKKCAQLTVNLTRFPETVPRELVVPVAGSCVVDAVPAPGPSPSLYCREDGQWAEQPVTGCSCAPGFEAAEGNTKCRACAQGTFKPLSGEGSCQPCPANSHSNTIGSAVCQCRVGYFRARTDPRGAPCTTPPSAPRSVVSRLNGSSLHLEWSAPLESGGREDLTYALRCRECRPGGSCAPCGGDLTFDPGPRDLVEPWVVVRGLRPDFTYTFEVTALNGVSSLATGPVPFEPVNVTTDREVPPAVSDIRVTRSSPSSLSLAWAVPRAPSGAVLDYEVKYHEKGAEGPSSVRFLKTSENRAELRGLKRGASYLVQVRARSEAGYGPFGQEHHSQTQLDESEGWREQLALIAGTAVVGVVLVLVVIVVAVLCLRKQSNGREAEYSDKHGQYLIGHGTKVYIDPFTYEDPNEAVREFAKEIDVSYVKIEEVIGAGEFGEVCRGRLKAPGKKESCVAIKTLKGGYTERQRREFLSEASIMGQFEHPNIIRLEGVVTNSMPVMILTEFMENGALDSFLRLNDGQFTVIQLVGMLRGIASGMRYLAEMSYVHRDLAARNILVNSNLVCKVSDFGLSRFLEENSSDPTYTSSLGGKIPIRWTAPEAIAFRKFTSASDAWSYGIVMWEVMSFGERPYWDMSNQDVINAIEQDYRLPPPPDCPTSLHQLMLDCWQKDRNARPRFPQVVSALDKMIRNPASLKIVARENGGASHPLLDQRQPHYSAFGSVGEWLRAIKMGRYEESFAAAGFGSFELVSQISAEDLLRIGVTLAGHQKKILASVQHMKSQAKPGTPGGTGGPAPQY

[3] = molecular target: T1, Serine/threonine-protein kinase 24 (Homo sapiens, UniProt Q9Y6E0); assay: Inhibition of MST3 in human HeLa cells lysate at 50 uM pre incubated for 15 mins followed by ADP acyl phosphate probe addition and measured after 10 mins by LC-MS/MS analysis relative to control; format: subcellular; conditions: time 25.0 min
[4] = Inhibition of HGK/MINK/TNIK in human HeLa cells lysate pre incubated for 15 mins followed by ATP acyl phosphate probe addition and measured after 10 mins by LC-MS/MS analysis; format: subcellular
[5] = molecular target: T2, Phosphatidylinositol 5-phosphate 4-kinase type-2 gamma (Homo sapiens) (UniProt Q8TBX8); assay: Inhibition of PIP5K2C LIP1 site in human HeLa cells lysate at 2 uM pre incubated for 15 mins followed by ATP acyl phosphate probe addition and measured after 10 mins by LC-MS/MS analysis relative to control; format: subcellular; conditions: time 25.0 min
T2 sequence (whole entry): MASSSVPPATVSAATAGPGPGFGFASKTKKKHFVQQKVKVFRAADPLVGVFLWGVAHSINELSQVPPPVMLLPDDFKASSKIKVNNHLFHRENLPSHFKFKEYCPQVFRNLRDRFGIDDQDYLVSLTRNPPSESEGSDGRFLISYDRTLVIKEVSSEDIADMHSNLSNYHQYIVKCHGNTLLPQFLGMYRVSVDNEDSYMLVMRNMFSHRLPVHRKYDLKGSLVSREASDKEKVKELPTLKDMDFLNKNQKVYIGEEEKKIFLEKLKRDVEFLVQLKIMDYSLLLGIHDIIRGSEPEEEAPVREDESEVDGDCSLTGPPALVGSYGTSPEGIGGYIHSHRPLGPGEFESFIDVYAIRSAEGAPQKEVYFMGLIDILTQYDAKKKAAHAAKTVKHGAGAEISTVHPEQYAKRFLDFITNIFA

[6] = molecular target: T3, Non-receptor tyrosine-protein kinase TNK1 (Homo sapiens) (UniProt Q13470); assay: Inhibition of TNK1 in human HeLa cells lysate at 2 uM pre incubated for 15 mins followed by ADP acyl phosphate probe addition and measured after 10 mins by LC-MS/MS analysis relative to control; format: subcellular; conditions: time 25.0 min
T3 sequence (whole entry): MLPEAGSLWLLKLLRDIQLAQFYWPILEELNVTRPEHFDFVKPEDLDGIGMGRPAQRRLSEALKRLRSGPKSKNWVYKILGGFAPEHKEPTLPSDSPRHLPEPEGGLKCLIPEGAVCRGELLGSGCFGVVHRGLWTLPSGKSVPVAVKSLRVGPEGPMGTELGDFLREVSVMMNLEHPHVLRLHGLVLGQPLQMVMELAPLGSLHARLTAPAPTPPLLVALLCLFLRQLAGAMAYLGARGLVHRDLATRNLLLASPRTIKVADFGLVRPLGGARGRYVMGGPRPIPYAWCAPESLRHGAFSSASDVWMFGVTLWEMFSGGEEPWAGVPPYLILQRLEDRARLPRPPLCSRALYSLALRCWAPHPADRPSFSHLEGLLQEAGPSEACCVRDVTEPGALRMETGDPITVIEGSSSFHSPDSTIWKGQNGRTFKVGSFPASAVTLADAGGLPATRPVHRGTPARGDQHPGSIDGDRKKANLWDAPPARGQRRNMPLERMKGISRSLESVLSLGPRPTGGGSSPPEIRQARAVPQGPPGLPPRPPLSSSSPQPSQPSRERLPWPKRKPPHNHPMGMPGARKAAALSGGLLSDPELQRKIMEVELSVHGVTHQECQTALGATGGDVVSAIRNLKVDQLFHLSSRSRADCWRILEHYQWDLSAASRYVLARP

HeLa = assay: Antitumor activity against human HeLa cells xenografted in NOD/SCID mouse assessed as reduction tumor growth at 50 mg/kg, ip administered on day 7 post implantation measured after 28 days; format: functional, organism-based; conditions: time 21.0 day
Method in brief: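 HeLa cells (5×10^5, in DMEM) were injected s.c. into the right flank of 6-week-old Nod/Scid mice on day 0. Dosing was 50 mg/kg i.p. twice daily, starting on day 1, 7 or 14 and continuing to day 28; controls received carrier. 6 mice per treated group. Tumors were measured every 2–3 days.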

[7] = molecular target: Serine/threonine-protein kinase PRP4 homolog (Homo sapiens, UniProt Q13523); assay: Inhibition of PRP4 in human HeLa cells lysate pre incubated for 15 mins followed by ATP acyl phosphate probe addition and measured after 10 mins by LC-MS/MS analysis; format: subcellular
Chain of Serine/threonine-protein kinase PRP4 homolog (Q13523 whole entry): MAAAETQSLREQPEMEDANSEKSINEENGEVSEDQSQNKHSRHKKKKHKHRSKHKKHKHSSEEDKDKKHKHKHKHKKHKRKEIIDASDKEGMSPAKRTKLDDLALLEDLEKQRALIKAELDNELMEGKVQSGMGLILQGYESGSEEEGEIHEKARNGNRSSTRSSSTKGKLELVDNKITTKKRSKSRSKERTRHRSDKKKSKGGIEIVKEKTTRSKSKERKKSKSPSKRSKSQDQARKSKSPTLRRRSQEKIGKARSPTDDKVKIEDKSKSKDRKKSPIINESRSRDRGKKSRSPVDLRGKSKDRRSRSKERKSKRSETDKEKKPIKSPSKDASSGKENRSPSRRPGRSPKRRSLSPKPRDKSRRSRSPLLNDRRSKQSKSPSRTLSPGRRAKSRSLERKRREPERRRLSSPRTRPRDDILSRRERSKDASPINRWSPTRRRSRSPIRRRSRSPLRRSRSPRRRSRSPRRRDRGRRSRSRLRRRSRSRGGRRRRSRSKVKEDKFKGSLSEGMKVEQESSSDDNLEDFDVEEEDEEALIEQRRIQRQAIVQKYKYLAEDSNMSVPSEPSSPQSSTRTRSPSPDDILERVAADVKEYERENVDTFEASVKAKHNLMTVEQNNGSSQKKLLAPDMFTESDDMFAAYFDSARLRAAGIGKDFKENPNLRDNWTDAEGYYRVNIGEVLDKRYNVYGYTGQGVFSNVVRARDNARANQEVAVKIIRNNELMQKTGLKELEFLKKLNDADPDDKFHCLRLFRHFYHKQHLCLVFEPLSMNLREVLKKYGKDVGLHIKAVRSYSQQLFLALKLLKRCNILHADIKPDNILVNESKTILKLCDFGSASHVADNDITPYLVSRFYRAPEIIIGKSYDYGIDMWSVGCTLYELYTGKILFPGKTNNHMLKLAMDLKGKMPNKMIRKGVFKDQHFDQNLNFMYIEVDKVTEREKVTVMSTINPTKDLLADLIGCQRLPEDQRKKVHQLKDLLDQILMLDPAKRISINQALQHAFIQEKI

[8] = molecular target: Insulin-like growth factor 1 receptor (Homo sapiens, UniProt P08069); assay: Inhibition of IGF1R in human HeLa cells lysate pre incubated for 15 mins followed by ADP acyl phosphate probe addition and measured after 10 mins by LC-MS/MS analysis; format: subcellular
[9] = molecular target: Ribosomal protein S6 kinase alpha-1 (Homo sapiens, UniProt Q15418); assay: Inhibition of RSK1 domain 2 K2 site in human HeLa cells lysate at 2 uM pre incubated for 15 mins followed by ADP acyl phosphate probe addition and measured after 10 mins by LC-MS/MS analysis relative to control; format: subcellular; conditions: time 25.0 min
Chain of Ribosomal protein S6 kinase alpha-1 (Q15418 whole entry, the tested form may be a part): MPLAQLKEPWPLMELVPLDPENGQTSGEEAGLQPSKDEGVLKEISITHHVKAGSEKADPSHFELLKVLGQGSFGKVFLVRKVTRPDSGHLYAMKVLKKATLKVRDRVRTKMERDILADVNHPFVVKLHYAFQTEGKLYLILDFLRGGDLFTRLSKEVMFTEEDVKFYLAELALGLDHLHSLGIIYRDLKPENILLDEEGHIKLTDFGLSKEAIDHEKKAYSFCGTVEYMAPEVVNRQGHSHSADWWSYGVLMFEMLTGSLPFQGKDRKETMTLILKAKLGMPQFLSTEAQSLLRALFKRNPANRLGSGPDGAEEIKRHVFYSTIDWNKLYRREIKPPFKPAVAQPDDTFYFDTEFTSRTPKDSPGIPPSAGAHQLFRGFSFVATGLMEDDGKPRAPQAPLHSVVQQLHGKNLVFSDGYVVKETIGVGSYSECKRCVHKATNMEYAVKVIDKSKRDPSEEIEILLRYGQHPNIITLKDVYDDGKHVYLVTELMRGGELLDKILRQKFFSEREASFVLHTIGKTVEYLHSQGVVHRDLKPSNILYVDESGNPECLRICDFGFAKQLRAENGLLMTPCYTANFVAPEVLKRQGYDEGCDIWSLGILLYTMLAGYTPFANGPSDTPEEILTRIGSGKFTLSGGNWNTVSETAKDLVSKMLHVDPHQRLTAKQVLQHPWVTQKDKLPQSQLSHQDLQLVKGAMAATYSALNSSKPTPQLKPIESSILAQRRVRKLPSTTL

[10] = Inhibition of HGK/MINK/TNIK in human HeLa cells lysate at 2 uM pre incubated for 15 mins followed by ADP acyl phosphate probe addition and measured after 10 mins by LC-MS/MS analysis relative to control; conditions: 25 min, condition cancer
[11] = molecular target: T1, Serine/threonine-protein kinase 24; assay: Inhibition of MST3 in human HeLa cells lysate pre incubated for 15 mins followed by ATP acyl phosphate probe addition and measured after 10 mins by LC-MS/MS analysis; format: subcellular
[12] = molecular target: Phosphatidylinositol 5-phosphate 4-kinase type-2 beta (Homo sapiens, UniProt P78356); assay: Inhibition of PIP5K2B in human HeLa cells lysate pre incubated for 15 mins followed by ATP acyl phosphate probe addition and measured after 10 mins by LC-MS/MS analysis; format: subcellular
Chain of Phosphatidylinositol 5-phosphate 4-kinase type-2 beta (P78356 whole entry): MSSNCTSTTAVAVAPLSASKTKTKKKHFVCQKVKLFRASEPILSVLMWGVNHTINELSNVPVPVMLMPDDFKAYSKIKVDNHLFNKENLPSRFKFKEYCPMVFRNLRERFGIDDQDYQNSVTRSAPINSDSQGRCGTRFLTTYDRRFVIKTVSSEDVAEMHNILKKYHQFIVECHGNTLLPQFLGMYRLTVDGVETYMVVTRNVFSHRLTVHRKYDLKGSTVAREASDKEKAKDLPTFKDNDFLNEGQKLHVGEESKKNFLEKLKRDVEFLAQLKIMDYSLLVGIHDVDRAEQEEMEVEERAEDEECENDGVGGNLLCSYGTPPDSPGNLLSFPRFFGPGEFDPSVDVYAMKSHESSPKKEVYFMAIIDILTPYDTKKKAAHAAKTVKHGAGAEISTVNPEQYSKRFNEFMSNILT

Ephrin type-A receptor 2 = Ephrin type-A receptor 2 (Homo sapiens, UniProt P29317); assay: Inhibition of EphA2 in human HeLa cells lysate at 2 uM pre incubated for 15 mins followed by ATP acyl phosphate probe addition and measured after 10 mins by LC-MS/MS analysis relative to control; format: subcellular; conditions: time 25.0 min
Chain of Ephrin type-A receptor 2 (P29317 whole entry): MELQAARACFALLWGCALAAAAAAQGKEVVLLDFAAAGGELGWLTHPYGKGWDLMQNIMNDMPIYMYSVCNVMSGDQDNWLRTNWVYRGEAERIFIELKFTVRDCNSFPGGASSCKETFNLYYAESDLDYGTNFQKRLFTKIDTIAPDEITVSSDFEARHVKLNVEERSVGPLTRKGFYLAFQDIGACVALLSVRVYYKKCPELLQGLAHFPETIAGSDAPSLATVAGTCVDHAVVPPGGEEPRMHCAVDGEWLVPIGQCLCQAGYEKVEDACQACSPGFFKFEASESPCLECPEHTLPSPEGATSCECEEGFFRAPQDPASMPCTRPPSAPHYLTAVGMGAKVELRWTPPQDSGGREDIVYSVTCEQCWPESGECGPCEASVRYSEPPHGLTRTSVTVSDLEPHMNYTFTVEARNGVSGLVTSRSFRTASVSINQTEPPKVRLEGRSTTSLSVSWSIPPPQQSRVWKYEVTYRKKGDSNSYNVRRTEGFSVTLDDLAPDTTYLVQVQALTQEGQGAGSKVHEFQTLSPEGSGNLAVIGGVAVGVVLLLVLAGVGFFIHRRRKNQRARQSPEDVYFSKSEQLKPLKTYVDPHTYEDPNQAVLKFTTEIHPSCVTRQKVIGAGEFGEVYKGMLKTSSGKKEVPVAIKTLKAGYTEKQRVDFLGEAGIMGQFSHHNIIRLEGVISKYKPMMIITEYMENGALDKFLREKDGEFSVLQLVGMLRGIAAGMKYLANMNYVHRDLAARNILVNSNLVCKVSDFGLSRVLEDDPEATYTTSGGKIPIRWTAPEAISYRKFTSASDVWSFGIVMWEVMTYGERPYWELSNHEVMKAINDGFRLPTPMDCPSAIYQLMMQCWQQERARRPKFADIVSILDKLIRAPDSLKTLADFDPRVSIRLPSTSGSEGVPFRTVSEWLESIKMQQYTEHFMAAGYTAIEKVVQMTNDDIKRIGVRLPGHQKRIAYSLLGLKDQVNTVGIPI

Work on CCOc1cc(N2CCC(O)CC2)ccc1Nc1ncc2c(n1)N(C)c1ccccc1C(=O)N2C yielded an IC50 [1] greater than 50 µM, an IC50 [2] greater than 50 µM and an inhibition (SRSF protein kinase 1) of -2%. It also gave an IC50 (Ephrin type-B receptor 4) greater than 50 µM, an inhibition [3] of -8.5% and an IC50 [4] greater than 50 µM. For the same molecule, the inhibition [5] was -3.7%, the inhibition [6] was 9.2% and the Activity (HeLa) was “Active”. The IC50 [7] was greater than 50 µM, the IC50 [8] was greater than 50 µM and the inhibition [9] was -6.4%. The inhibition at 2 µM [10] was 8.7%, the IC50 [11] was greater than 50 µM and the IC50 [12] was greater than 50 µM. For the same molecule, the inhibition (Ephrin type-A receptor 2) was -7.6%.
